Series [1] relates to Swiss mice. Put plainly: Formalin plantar test with. The class given is in vivo, mouse. Particulars: for Effect on analgesic effects of methanandamide in formalin test: 30 min before intraplantar formalin with mAEA 50 μg. The gist of the method: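 Swiss mice were pretreated i.p. with vehicle, test compound (20 mg-kg−1) or CB1 antagonist (2 mg-kg−1). Intraplantar formalin followed 30 min later, with or without co-injected (R)-methanandamide (50 μg). Nociception was scored in the first phase (0–15 min) and second phase (15–45 min). n = 8–13. Analysis was repeated-measures ANOVA with Bonferroni tests. Error bars are SEM.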

For series [2], the system named is mice. Put plainly: Motor activity in mice. The class given is in vivo, mouse. The settings on record: 20 mg-kg−1 i.p.; data not shown.
The next series concerns ob/ob mice. Put plainly: Food intake and body-weight gain in ob/ob mice, daily treatment for 2 weeks. The class given is in vivo, mouse. The settings on record: 20 mg-kg−1 i.p. once daily for 2 weeks. The gist of the method: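 Genetically obese ob/ob mice received test compound (20 mg-kg−1, i.p.) or vehicle once daily for 2 weeks. Food intake was recorded, and body weight was expressed as % change from day 0. n = 8 per group. Analysis was 2-way repeated-measures ANOVA with Bonferroni post hoc test. Error bars are SEM.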

A further series concerns the target CB1 receptors (Rattus norvegicus, UniProt P20272). Put plainly: GTPγS binding in rat cerebellar membrane preparations. The class given is biochemical. Particulars: absence of WIN55,212-2; 100 nM–10 μM; data not shown.
The nature of series [3]: Drug levels in plasma and tissues after systemic administration. Format: in vivo, mouse.
In series [4] the test system is mice. Put plainly: WIN55,212-2-induced catalepsy, ring catalepsy test. Format: in vivo, mouse. Particulars: for Effect on WIN55,212-2-induced catalepsy: 30 min prior to WIN55,212-2 5 mg-kg−1. The method, boiled down: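 Mice were pretreated i.p. with vehicle, test compound (20 mg-kg−1) or CB1 antagonist (5 mg-kg−1). After 30 min they received vehicle or WIN55,212-2 (5 mg-kg−1, i.p.). Cataleptic behaviour was scored 30 min after the WIN55,212-2 injection. n = 6. Analysis was ANOVA with Bonferroni post hoc tests. Error bars are SEM.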

Series [5] has as its system Swiss mice. Put plainly: Food intake over 24 h in Swiss mice. Particulars: 30 min before dark onset; for Effect on total food consumption: 20 mg-kg−1 i.p. Format: in vivo, mouse. The gist of the method: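 Male Swiss mice were dosed i.p. with test compound (5 or 20 mg-kg−1) or vehicle 30 min before dark onset. Cumulative food intake was monitored for 24 h. n = 12 per group. Data were analysed by 2-way repeated-measures ANOVA with Bonferroni post hoc test. Error bars are SEM.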

Series [6] relates to Swiss mice. Put plainly: WIN55,212-2-induced hypothermia. Format: in vivo, mouse. The gist of the method: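 Swiss mice received a first i.p. injection of vehicle, test compound (20 mg-kg−1) or CB1 antagonist (2 mg-kg−1). A second injection of WIN55,212-2 (3 mg-kg−1, i.p.) followed 30 min later. Body temperature was read 30 min after WIN55,212-2. n = 5. Analysis was ANOVA with Bonferroni post hoc tests. Error bars are SEM.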

The subject of the next series is mouse CB2 receptors. Put plainly: cAMP accumulation in Hek-293 cells stably expressing mouse CB2 receptors. The class given is cell-based. Particulars: isoproterenol 10 μM alone; basal 18 ± 2.4; n = 4.

Experimental findings from publication PMC3690177 (Bioorganic & medicinal chemistry letters, 2008) are described below.

Molecules are shown by their SMILES.

Chain of CB1 receptors (P20272 whole entry): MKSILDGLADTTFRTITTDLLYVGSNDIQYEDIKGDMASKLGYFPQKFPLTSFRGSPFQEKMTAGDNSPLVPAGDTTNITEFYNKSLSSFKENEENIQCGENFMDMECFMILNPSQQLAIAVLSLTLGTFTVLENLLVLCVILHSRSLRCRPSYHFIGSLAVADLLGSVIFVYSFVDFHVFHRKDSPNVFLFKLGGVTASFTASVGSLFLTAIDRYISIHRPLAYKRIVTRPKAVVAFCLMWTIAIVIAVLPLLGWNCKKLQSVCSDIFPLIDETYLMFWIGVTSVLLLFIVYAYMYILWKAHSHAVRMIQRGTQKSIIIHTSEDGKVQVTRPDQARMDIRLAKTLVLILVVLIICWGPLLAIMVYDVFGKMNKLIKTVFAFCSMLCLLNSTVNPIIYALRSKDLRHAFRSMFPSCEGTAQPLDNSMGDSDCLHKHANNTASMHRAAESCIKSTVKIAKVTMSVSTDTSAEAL

Take `CCCCC/C=C\C/C=C\C/C=C\C/C=C\CCCC(=O)N[C@H](C)CO` [(R)-methanandamide]: in the series on Swiss mice [1] (mAEA 50 μg co-injected with formalin), the “Effect on nocifensive behavior in the formalin plantar test” value is recorded as “inhibits”.

In the case of `Cc1c(C(=O)c2ccccc2)c(N)c(-c2ccccc2)n1Cc1ccc(Cl)cc1` [URB447, [4-amino-1-(4-chlorobenzyl)-2-methyl-5-phenyl-1H-pyrrol-3-yl](phenyl)methanone], in the series on mice [2], the “Effect on motor activity” value is recorded as “did not alter”. Moreover, in the series with ob/ob mice, the “Amount of food consumed throughout the treatment period” value is recorded as “significant reduction” and the Body-weight gain result is reported as “significant attenuation”. Further, at CB1 receptors, the “Inhibition of basal GTPγS binding” value is reported as “failed to inhibit”. Besides, in the series on Swiss mice [1] (20 mg-kg−1 i.p.), the “Effect on analgesic effects of methanandamide in formalin test” value is reported as “completely blocked”. Further, in series [3] (20 mg-kg−1 i.p.), the “Liver Cmax” value is reported as 4.3 ± 0.7 nmol/g, the “Time of maximal tissue levels in liver” value is 15 min and the “Time of maximal tissue levels in white adipose fat” value is 15 min. In series [3] (mouse, plasma, ip, 20 mg), the Cmax was found to be 596 ± 117 nM and the Tmax was 30 min. The “Effect on WIN55,212-2-induced catalepsy” value with mice [4] (20 mg-kg−1 i.p.) was “unaffected”. The “Effect on food intake” value with Swiss mice [5] (5 mg-kg−1 i.p.) is listed as “no effect”. Besides, in the series with Swiss mice [5], the “Effect on total food consumption” value is “drastically reduced”.

With `Cc1c(C(=O)c2cccc3ccccc23)c2cccc3c2n1[C@H](CN1CCOCC1)CO3` [WIN55,212-2], in the series with Swiss mice [6] (3 mg-kg−1 i.p., 30 min after administration), the Body temperature effect result was “maximal hypothermia”. Besides, the “Time spent cataleptic in the ring catalepsy test” value with mice [4] (5 mg-kg−1, scored 30 min later) is reported as “significant increase”.

Regarding `CC(C)NCC(O)c1ccc(O)c(O)c1` (stereo not drawn) [isoproterenol], the cAMP levels in the series with mouse CB2 receptors came to 56.2 ± 6 pmol/well.

With `Cc1c(C(=O)NN2CCCCC2)nn(-c2ccc(Cl)cc2Cl)c1-c1ccc(Cl)cc1` [rimonabant], in the series on Swiss mice [6] (2 mg-kg−1 i.p., 30 min pretreatment, WIN55,212-2 3 mg-kg−1 i.p.), the “Effect on WIN55,212-2-induced hypothermia” value is “attenuated”. Further, the “Effect on analgesic effects of methanandamide in formalin test” value in the series on Swiss mice [1] (2 mg-kg−1 i.p.) is listed as “completely blocked”. Moreover, the “Effect on WIN55,212-2-induced catalepsy” value with mice [4] (5 mg-kg−1 i.p.) is “reversed”. For the same compound, the “Effect on total food consumption” value in the series on Swiss mice [5] is listed as “mimicked”.
